From ChEMBL document CHEMBL2169874, “Design, synthesis, and pharmacological evaluation of novel hybrid compounds to treat sickle cell disease symptoms. part II: furoxan derivatives” (J Med Chem, 2012)
Calls of active or inactive are those of the source. The rule behind the calls is not given here.

Legend:
[1] = Induction of nitrite release at 10^-4 M after 1 hr by Griess method in presence of L-cysteine; type: physicochemical; settings: 100 µM
Mus musculus [2] = test: Antinociceptive activity in Swiss albino mouse assessed as inhibition of acetic-acid induced abdominal constriction at 100 umol/kg, po administered 1 hr prior to acetic-acid challenge measured after 10 mins relative to vehicle-treated control; type: functional; settings: Abdomen
In short: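 Mice dosed orally at 100 μmol/kg as a suspension in 5% arabic gum in saline. 0.6% acetic acid (0.1 mL/10 g) given ip 1 h later. Starting 10 min after injection, constrictions per animal counted for 20 min. Vehicle controls received an equal volume. Expressed as % inhibition vs vehicle group; mean ± SEM, 10 animals per group; Student's t test.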

Mus musculus [3] = test: Mutagenicity in Swiss mouse assessed as micronucleated reticulocytes in peripheral blood at 100 mg/kg, po after 30 hrs by micronucleus test; type: toxicity, organism-based; design: dose 100 mg/kg, route oral; settings: in vivo
In short: (§1)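 Swiss mice of both sexes (25−30 g), 10 per group, gavaged at 25, 50 or 100 mg/kg. Negative control: 1% CMC/0.2% Tween by gavage; positive control: cyclophosphamide 50 mg/kg ip. Blood collected 30 h later, slides prestained with acridine orange. 1000 reticulocytes scored per animal for micronucleated cells; mean with SD.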

Mus musculus [4] = test: Mutagenicity in Swiss mouse assessed as micronucleated reticulocytes in peripheral blood at 25 mg/kg, po after 30 hrs by micronucleus test; type: toxicity, organism-based; design: dose 25 mg/kg, route oral; settings: in vivo; in short: as §1
K562 [5] = test: Upregulation of gamma-globin mRNA expression in human K562 cells at 100 uM after 96 hrs by qRT-PCR analysis relative to control; type: functional
In short: (§2)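 K562 cells in DMEM with 10% FBS, penicillin/streptomycin, 37 °C, 5% CO2, seeded at 1 × 10^7 cells/100 mL. Treated at 5−100 μM for 24, 48, 72 or 96 h. γ-globin mRNA by SYBR Green qRT-PCR, normalized to β-actin and GAPDH, vs vehicle control (DMSO, or water for HU). Mean ± SEM, n = 5; ANOVA with Dunnett's test.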

K562 [6] = test: Upregulation of gamma-globin mRNA expression in human K562 cells at 5 uM after 24 to 96 hrs by qRT-PCR analysis relative to control; type: functional, cell-based; in short: as §2
Mus musculus [7] = test: Mutagenicity in Swiss mouse assessed as micronucleated reticulocytes in peripheral blood at 50 mg/kg, po after 30 hrs by micronucleus test; type: toxicity, organism-based; design: dose 50 mg/kg, route oral; settings: in vivo; in short: as §1
K562 [8] = test: Upregulation of gamma-globin mRNA expression in human K562 cells at 5 uM after 96 hrs by qRT-PCR analysis relative to control; type: functional; in short: as §2
K562 [9] = test: Upregulation of gamma-globin mRNA expression in human K562 cells at 5 uM after 24 hrs by qRT-PCR analysis relative to control; type: functional, cell-based; in short: as §2
K562 [10] = test: Upregulation of beta-soluble guanilate cyclase mRNA expression in human K562 cells at 5 and 30 uM from 24 to 96 hrs by qRT-PCR analysis relative to control; type: functional, cell-based
In short: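 K562 cells in DMEM with 10% FBS, penicillin/streptomycin, 37 °C, 5% CO2, seeded at 1 × 10^7 cells/100 mL. Treated at 5 or 30 μM for 24, 48, 72, 96 h. β-sGC mRNA by SYBR Green qRT-PCR, normalized to β-actin and GAPDH, vs DMSO control. Mean ± SEM, n = 5; Mann−Whitney test.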

Structure (SMILES)	Activity [1] [%]	inhibition (Mus musculus [2])	also measured
O=C1c2ccccc2C(=O)N1c1ccc(S(=O)(=O)NCCOc2no[n+]([O-])c2S(=O)(=O)c2ccccc2)cc1	28.1		inhibition in vivo at 100 µmol/kg (Mus musculus [2]): 36%
NC(=O)NO [HYDROXYUREA]		inactive	Activity (Mus musculus [3]): 33.7; Activity (Mus musculus [4]): 9.9; fold change (FC) (K562 [5]): 1.77; Activity (K562 [6]): inactive; Activity (Mus musculus [7]): 15
O=C1c2ccccc2C(=O)N1CCOc1c(S(=O)(=O)c2ccccc2)no[n+]1[O-]	9.5		fold change (FC) (K562 [8]): 2.8; Activity (Mus musculus [3]): 6.7; Activity (Mus musculus [4]): 4; inhibition in vivo at 100 µmol/kg (Mus musculus [2]): 43%; Activity (K562 [9]): Active; Activity (Mus musculus [7]): 5.5; Activity (K562 [10]): inactive
O=[N+]([O-])O[C@H]1CO[C@H]2[C@@H]1OC[C@H]2O[N+](=O)[O-] [ISOSORBIDE DINITRATE]	11.6		
Cc1c(N(C)CS(=O)(=O)O)c(=O)n(-c2ccccc2)n1C		Active	

The next lines start with results.

Activity [1] [%]	Structure (SMILES)	inhibition (Mus musculus [2])	also measured
14.8	O=C1c2ccccc2C(=O)N1Cc1c(-c2ccccc2)no[n+]1[O-]	inactive	
9.7	O=C(OCc1c(-c2ccccc2)no[n+]1[O-])c1ccccc1N1C(=O)c2ccccc2C1=O	inactive	
13.2	O=C(OCc1c(-c2ccccc2)no[n+]1[O-])c1cccc(N2C(=O)c3ccccc3C2=O)c1	inactive	
10.6	O=C(OCc1c(-c2ccccc2)no[n+]1[O-])c1cc(N2C(=O)c3ccccc3C2=O)ccc1O	inactive	
28.2	O=C(NCCOc1no[n+]([O-])c1S(=O)(=O)c1ccccc1)c1ccc(N2C(=O)c3ccccc3C2=O)cc1	inactive	
